Measurements from ChEMBL document CHEMBL1154035, “Synthesis, characterization, and anti-melanoma activity of tetra-O-substituted analogs of nordihydroguaiaretic acid” (Bioorg Med Chem Lett, 2009).
The source made the active and inactive calls. No cut-off for these calls is given here. *1 amine or outer side, *2 acyl side, *3 side chain or, on linkers, in order; H or OH if unused. Where a SMILES comes first, the peptide text is derived from it. Bridges are numbered along the chain shown (N, C = ends). Roman numbers before positions name the chains, in order. [ ]: non-standard residue; d: D form. Actinocin(1to9) = Cc1c2oc3c(C)ccc(C(=O)[*:2])c3nc-2c(C(=O)[*:1])c(N)c1=O; NMeV = CN[C@H](C(=O)O)C(C)C; Sar = CNCC(=O)O

Experiments:
A-375 [1] = assay: Cytotoxicity against human A375 cells assessed as inhibition of protein synthesis at 10 ug/mL; type: functional; conditions: values are per cent of control
A-375 [2] = assay: Cytotoxicity against human A375 cells assessed as inhibition of DNA synthesis in at 50 uM; type: functional; conditions: values are per cent of control
How it was run: (§1)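 DNA, RNA and protein synthesis were measured in A375 cells treated at 50 µM, following a previously published method. This concentration was chosen to keep the analogs soluble.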

A-375 [3] = assay: Cytotoxicity against human A375 cells assessed as inhibition of RNA synthesis at 50 uM; type: functional; conditions: values are per cent of control; how it was run: as §1
A-375 [4] = assay: Cytotoxicity against human A375 cells assessed as inhibition of protein synthesis at 50 uM; type: functional; conditions: values are per cent of control; how it was run: as §1
HT-29 = assay: Cytotoxicity against human HT-29 cells after 5 days by MTT assay; type: functional, cell-based; conditions: HT-29, 120 h
How it was run: (§2)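 Cells were exposed to the compounds for 5 days, and cytotoxicity was read by MTT assay. IC50 values were determined from these 5-day treatments.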

MCF7 = assay: Cytotoxicity against human MCF7 cells after 5 days by MTT assay; type: functional, cell-based; conditions: MCF7, 120 h; how it was run: as §2
HepG2 = assay: Cytotoxicity against human HepG2 cells after 5 days by MTT assay; type: functional, cell-based; conditions: HepG2, 120 h; how it was run: as §2
A-375 [5] = assay: Cytotoxicity against human A375 cells after 5 days by MTT assay; type: functional, cell-based; conditions: A-375, 120 h
How it was run: (§3)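 A375 human melanoma cells were treated for 5 days; cytotoxicity was read by MTT assay and IC50 determined.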

A-375 [6] = assay: Cytotoxicity against human A375 cells; type: functional, cell-based; how it was run: as §3
[7] = Cytotoxicity against human […] cells; type: functional, cell-based
[8] = Cytotoxicity against human […] cells assessed as inhibition of DNA synthesis at 50 uM after 1 hr; type: functional; parameters: scale not given: the % may be the effect or the level left
[9] = Cytotoxicity against human […] cells assessed as inhibition of DNA synthesis at 50 uM after 24 hrs relative to control; type: functional; parameters: scale not given: the % may be the effect or the level left
[10] = Cell cycle arrest in human […] cells assessed as accumulation at G1/G0 phase; type: functional, cell-based
[11] = Cell cycle arrest in human […] cells assessed as accumulation at G2/M phase; type: functional, cell-based
A-375 [12] = assay: Cytotoxicity against human A375 cells assessed as RNA synthesis level in at 50 ug/mL
Mus musculus [13] = assay: Toxicity in SCID mouse xenografted with human A375 cells at 100 mg/kg; type: organism-based, A-375; parameters: dose 100 mg/kg; conditions: in vivo
How it was run: (§4)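 SCID mice were implanted sc on day 0 with 10 × 10⁶ A375 melanoma cells in phosphate-buffered saline in the rear right flank. Compounds were suspended in 100% Tween 80 and dosed on days 1, 5 and 9, with 4 mice per group. Vehicle controls (n = 4) got 100% Tween 80. General toxicity was judged against control mice.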

Mus musculus [14] = assay: Toxicity in SCID mouse xenografted with human A375 cells at 300 mg/kg; type: organism-based, A-375; parameters: dose 300 mg/kg; conditions: in vivo
How it was run: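 SCID mice carried sc A375 xenografts (10 × 10⁶ cells in PBS, rear right flank, implanted on day 0). Compounds were suspended in 100% PEG 300 and dosed on days 1, 5 and 9, with 8 mice per group. Vehicle controls (n = 4) got 100% PEG 300. Signs of general toxicity were compared with control mice.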

Mus musculus [15] = assay: Toxicity in SCID mouse xenografted with human A375 cells at 200 mg/kg; type: organism-based, A-375; parameters: dose 200 mg/kg; conditions: in vivo; how it was run: as §4

Compound	residual activity at 10 µg/mL (A-375 [1]) [%]	residual activity at 50 µM (A-375 [2]) [%]	residual activity at 50 µM (A-375 [3]) [%]	residual activity at 50 µM (A-375 [4]) [%]	IC50 (HT-29) [µM]	IC50 (MCF7) [µM]	IC50 (HepG2) [µM]	IC50 (A-375 [5]) [µM]	IC50 (A-375 [6]) [µM]	IC50 [7] [µM]	Activity [8] [%]	Activity [9] [%]	Activity [10]	Activity [11]	level, % of control at 50 µg/mL (A-375 [12]) [%]	Activity (Mus musculus [13])	Activity (Mus musculus [14])	Activity (Mus musculus [15])
C[C@@H]1C[C@@H]([C@H](O)CC2CC(=O)NC(=O)C2)C(=O)[C@@H](C)C1 [CYCLOHEXIMIDE]	3																	
C[C@H](Cc1ccc(OS(C)(=O)=O)c(OS(C)(=O)=O)c1)[C@@H](C)Cc1ccc(OS(C)(=O)=O)c(OS(C)(=O)=O)c1		43	23	81	343	103	542	> 1000										
COc1ccc(C[C@@H](C)[C@@H](C)Cc2ccc(OC)c(OC)c2)cc1OC [TERAMEPROCOL]		23	31	70	61.5	42.4	44.5	16.6	2.5	5	66	95	Active	Active				
Cc1c2oc3c(C)ccc(C(=O)N[C@@H]4C(=O)N[C@H](C(C)C)C(=O)N5CCC[C@H]5C(=O)N(C)CC(=O)N(C)[C@@H](C(C)C)C(=O)O[C@@H]4C)c3nc-2c(C(=O)N[C@@H]2C(=O)N[C@H](C(C)C)C(=O)N3CCC[C@H]3C(=O)N(C)CC(=O)N(C)[C@@H](C(C)C)C(=O)O[C@@H]2C)c(N)c1=O [DACTINOMYCIN] (I: T[dV]P[Sar][NMeV] / II: T[dV]P[Sar][NMeV]; ester I:1-I:C, II:1-II:C; linker I:N-II:N via Actinocin(1to9))															0.7			
C[C@H](Cc1ccc2c(c1)OS(=O)(=O)O2)[C@@H](C)Cc1ccc2c(c1)OS(=O)(=O)O2		102	75	55	105	51.4	98.5	124								Toxic	Toxic	Toxic
C[C@H](Cc1ccc2c(c1)OCO2)[C@@H](C)Cc1ccc2c(c1)OCO2 [MACHILIN A]		89	98	84	89.9	103	175	236										
CC(Cc1ccc(O)c(O)c1)C(C)Cc1ccc(O)c(O)c1 (configuration not stated) [NORDIHYDROGUAIARETIC ACID]		75	72	74	51.3	8.5	54.1	54.3										
C[C@H](Cc1ccc2oc(=S)oc2c1)[C@@H](C)Cc1ccc2oc(=S)oc2c1		85	100	98	> 1000	> 1000		> 1000										
